Data from ChEMBL document CHEMBL1125672, “2-acetylpyridine thiosemicarbazones. 13. Derivatives with antifilarial activity” (1991).

What was measured:
Onchocerca gutturosa [1] = assay: Mean motility score for treated Onchocerca gutturosa involving LLCMK2 feeder cells at a concentration of 1.21*10e-8M at 1.5 h; format: functional
How it was run: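 One male O. gutturosa per well over LLCMK2 feeder cells in MEM with 10% heat-inactivated FCS, antibiotics and bicarbonate, 5% CO2; compound introduced in DMSO (≤0.016%, equal DMSO in controls). Motility scored 0 (immotile) to 10 (maximal control activity) every 30 min to 4.5 h, then at 1, 2, 3, 4 and 7 days.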

Onchocerca gutturosa [2] = assay: Colorimetric quantification of male Onchocerca gutturosa viability, expressed as % inhibition of formazan formation at 4.88*10e-8M conc. by using tetrazolium Dye MTT assay; format: functional
How it was run: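 Single intact male O. gutturosa, cultured with LLCMK2 feeder cells in MEM + 10% heat-inactivated FCS (5% CO2), drug added from DMSO (≤0.016% DMSO in controls). MTT read after 168 h: worm in 0.5 mg/mL MTT, 30 min at 36.5 °C, formazan solubilized in DMSO 1 h at room temperature, absorbance 490 nm vs DMSO blank.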

| Compound | Motility (Onchocerca gutturosa [1]) | Inhibition (Onchocerca gutturosa [2]) [%] |
| --- | --- | --- |
| C/C(=N\NC(S)=Nc1ccccc1N)c1ccccn1 | 4.3 | – |
| C/C(=N\NC(=S)N1CCCCCC1)c1ccccn1 | – | 31.7 |
